# Bioassay records (PubChem BioAssay)
# NR2E3 ag-1 = NR2E3 agonists in two-hybrid cells, primary screen, cell-based, luminescence, CHO-S, Gal4-NCOR/VP16-NR2E3. Photoreceptor-specific nuclear receptor (Homo sapiens), Q9Y5X4. luciferase. AID 602229, 2012. 360,000 compounds, 0.35% hits. inhibition of corepressor binding, % at 3.98 µM;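 active = inhibition above the mean of all tested compounds plus 3 SD, cut at about 70% in these data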;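 also: 0% = DMSO with NR2E3 transfected cells and 100% = cells lacking NR2E3 construct; higher means lower luciferase signal from less NR2E3 corepressor binding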
# Target sequence (Q9Y5X4 whole entry, looked up, the tested form may be a part): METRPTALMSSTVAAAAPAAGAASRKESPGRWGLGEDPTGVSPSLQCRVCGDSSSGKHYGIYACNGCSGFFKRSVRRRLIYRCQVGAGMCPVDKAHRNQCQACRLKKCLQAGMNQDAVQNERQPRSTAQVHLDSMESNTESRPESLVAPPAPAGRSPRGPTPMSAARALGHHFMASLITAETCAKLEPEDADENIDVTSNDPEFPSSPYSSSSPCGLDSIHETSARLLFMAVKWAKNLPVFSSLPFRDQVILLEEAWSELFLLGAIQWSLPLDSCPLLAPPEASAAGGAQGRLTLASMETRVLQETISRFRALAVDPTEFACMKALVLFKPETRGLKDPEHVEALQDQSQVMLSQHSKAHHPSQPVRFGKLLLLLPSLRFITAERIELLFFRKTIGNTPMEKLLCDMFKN
# 697 NFkB inh = inhibitors of PMA/ionomycin-induced NF-kB reporter, 697 cells, primary screen, B-cell NF-kB inhibitor project, cell-based, luminescence, uHTS; 697 B-cell NF-kB luciferase reporter, 16 h; inhibition, % at 4 µM; 330,000 compounds, 0.33% hits; AID 435022, 2010; in the data active = inhibition above about 35%
# Jurkat NFkB inh = inhibitors of induced NF-kB luciferase reporter, primary screen, TCR NF-kB activation inhibitor project, cell-based, luminescence, uHTS; Jurkat, PMA/ionomycin-induced NF-kB luciferase reporter; inhibition, % at 4 µM; AID 435003, 2010; 330,000 compounds, 0.53% hits; in the data active = inhibition above about 50%
# GalR3 antag = GalR3 antagonists in HEK293 cells, primary screen, cell-based, fluorescence readout; 360,000 compounds, 0.44% hits; Galanin receptor type 3 (Homo sapiens), O60755; HEK293 GalR3-CNG cAMP membrane potential fluorescence; galR3 body fused to GalR1 C-terminus; AID 651719, 2012; inhibition, % at 3 µM;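 active = inhibition above the screen-wide average plus 3 SD, cut at about 13% in these data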;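 also: forskolin and galanin both at EC90 stimulate the cells; cAMP rise reported by CNG channel membrane potential dye signal; 0% = forskolin plus galanin with DMSO and 100% = forskolin alone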
# NR2E3 ag-2 = inhibitors of NR2E3-RetCOR corepressor binding, primary screen, NR2E3 agonist project, biochemical, TR-FRET, GST-NR2E3, biotin-RetCOR; 1536-well; 320,000 compounds, 0.12% hits; Photoreceptor-specific nuclear receptor (Homo sapiens), Q9Y5X4; inhibition of corepressor binding, % at 4.78 µM;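 active = percent inhibition above the cutoff of mean plus 3 SD of all tested compounds, set per screening campaign, cut at about 20% in these data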;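 also: 0% = DMSO wells and 100% = biotin wells as full block of FRET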
#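 system = GST-tagged NR2E3 plus biotinylated RetCOR corepressor | input = 1.35 nM GST-NR2E3 | also added = 7 nM biotin-RetCOR | schedule = 5 h incubation at 4 °C | measured by = TR-FRET with europium anti-GST and streptavidin-D2, 340 nm excitation | read-out = percent loss of FRET ratio relative to control wells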
# Gli-Sufu block = Gli-Sufu pathway antagonists, primary screen, luciferase luminescence, Sufu-KO-LIGHT cells, uHTS. Sufu-KO-LIGHT fibroblasts, Gli luciferase reporter luminescence. inhibition, % at 5 µM. AID 588413, 2011. 340,000 compounds, 0.74% hits;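 active = inhibition above about 55%, limit read from the data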;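 also: 0% = DMSO-treated cells and 100% = wells with medium but no cells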
# Jurkat NFkB conf = PMA/ionomycin-induced NF-kB reporter inhibitors, Jurkat retest, confirmation, T-cell NF-kB inhibitor project, cell-based, luminescence, single concentration | Jurkat NF-kB luciferase, 16 h | inhibition, % at 4 µM | 2,700 compounds, 27% hits | AID 435020, 2010 | shares compounds with Jurkat NFkB inh;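 active = inhibition reaching about 45% at 4 µM in either replicate, limit read from the data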;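 also: plate controls were PMA/ionomycin stimulated DMSO wells for no effect and unstimulated DMSO wells for full effect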
# 697 NFkB conf = PMA/ionomycin-induced NF-kB reporter inhibitors, 697 retest, confirmation, B-cell NF-kB inhibitor project, cell-based, luminescence, single concentration. shares compounds with 697 NFkB inh. 697 B-cell NF-kB luciferase, 16 h. inhibition, % at 4 µM. 2,000 compounds, 35% hits; in the data active = inhibition mostly above about 28%, no sharp cut-off; inactive = mostly below about 22%
# Active calls of the source: *; i = inactive; / = no result given. Hits are enriched below; roughly 1.8% of the tested compounds scored in any of these assays.
SMILES,NR2E3 ag-1,697 NFkB inh,Jurkat NFkB inh,GalR3 antag,NR2E3 ag-2,Gli-Sufu block,Jurkat NFkB conf,697 NFkB conf
O=C(CN1C(=O)NC2(CCCCCC2)C1=O)c1ccc2c(c1)OCCO2,-148,-266,-110,1,0,-60,/,-132
COC(=O)CSc1nc2ccc(C)cc2cc1C#N,-123,-153,-180,-13,-3,-6,-111,/
Cc1cccc(/C(N)=N/OC(=O)c2ccc(F)cc2)c1,-52,-251,-125,-3,-4,-95,/,-143
COc1ccc(CC(=O)Nc2ccc(N3CCOCC3)cc2)cc1S(=O)(=O)N1CCOCC1,-5,39*,4,-6,-3,-5,/,-7
C[C@H]1CN([C@@H](C)CO)C(=O)CCCn2nncc2CO[C@@H]1CN(C)C(=O)Nc1ccccc1F,/,/,/,-5,/,/,/,/
Cc1nn(-c2ccccc2)c(Cl)c1/C=C(/CC(=O)O)c1nc2ccccc2s1,18,/,/,-6,/,-1,/,/
COc1cc(CCCN2CCNC[C@H]2Cc2cccc3ccccc23)cc(OC)c1OC,-7,4,5,-3,/,10,/,/
O=C(CCCOc1ccc(Cl)cc1Cl)Nc1ccccc1C(=O)O,-134,-214,-55,-6,4,-36,/,/
CC(C)C(=O)Nc1ccc2nn(-c3ccc(F)cc3)nc2c1,-165,-415,-227,/,0,-86,-110,-354
COc1cccc2oc3cc(C#CC4(O)CCCCC4)ccc3c(=O)c12,-40,-352,-213,-4,6,-34,-99,-443
COC(=O)C1=C(C)N(Cc2cccc(C(F)(F)F)c2)C(=NCc2cc(OC)c(OC)c(OC)c2)NC1c1cccc(Cl)c1 (configuration not stated),/,/,/,-5,/,/,/,/
Cc1ccc(-c2nc(CSCC(=O)N3CCCC3)c(C)o2)cc1,-3,-5,1,-4,-3,1,/,/
CC(C)c1ccc2oc(-c3ccc(NC(=O)c4ncn[nH]4)cc3)nc2c1,/,-144,-66,-5,-5,-15,/,/
CCOC(=O)c1sc(NC(=O)c2sccc2C)cc1C,-175,-253,-192,1,1,-170,-171,-217
COc1ccc(-c2cc(-c3ccccc3O)[nH]n2)cc1,-184,-361,-160,-6,2,5,-145,-442
COC(=O)c1cc2c(c3c4cc(C)ccc4n(C(=O)c4ccccc4)c13)C(=O)N(Cc1ccccc1)C2,/,/,/,-7,/,/,/,/
O=C(N/C=C/c1ccccc1)c1ccccc1,-163,-196,-176,0,1,/,15,/
Cc1ccc(N(C)c2nc(N)nc(N)c2N=O)cc1,/,/,/,-7,/,/,/,/
CC1CCc2c(sc(NC(=O)CSc3ncn[nH]3)c2C#N)C1 (configuration not stated),26,58*,61*,-6,0,33,61*,52*
C=CCN=C1NC(c2ccc(Cl)cc2)C(C(=O)OC)=C(C)N1C (configuration not stated),/,/,/,-6,/,/,/,/
CCCOc1ccc(/C=N/Nc2ccccn2)cc1OC,-98,-120,-172,-2,0,34,-29,/
c1ccc(-c2noc(-c3ccc4c(c3)OCO4)n2)cc1,-124,-342,-182,-2,6,-74,-112,-275
O=C(Nc1nc2ccccc2[nH]1)c1cc2ccccc2o1,-203,-228,-196,0,1,-75,-117,/
N#Cc1c(NC(=O)CSc2ncn[nH]2)sc2c1CCCC2,14,62*,52*,-5,2,22,47,47*
COc1cccc(CC(=O)NCC2CCN(C(=O)C(=O)c3cccs3)CC2)c1,/,/,/,3,/,/,/,/
SMILES,NR2E3 ag-1,697 NFkB inh,Jurkat NFkB inh,GalR3 antag,NR2E3 ag-2,Gli-Sufu block,Jurkat NFkB conf,697 NFkB conf
O=C(Nc1cccnc1)c1cc2c(ccc3ccccc32)o1,-107,-5,-165,/,0,-108,-115,/
Cc1ccc2c(c1)sc1nc(=O)n(-c3cccc(Cl)c3)c(=O)n12,-26,-78,-167,-4,-2,-106,-34,/
CC(C)(C)c1nc(SCC(=O)Nc2nc3c(s2)CCCC3)c2ccccc2n1,20,i,-31,-11,3,20,/,i
Cc1nn(-c2nc3ccccc3s2)c(C)c1Oc1ccccc1O,-51,i,-194,/,4,-10,-142,i
O=C(O)c1cccc(COc2ccccc2Cl)c1,-92,67*,82*,-8,8,-103,78*,43*
C#CCN1CC(COCCCC)Oc2cccc(F)c2S1(=O)=O (configuration not stated),/,/,/,-8,/,/,/,/
CC(=O)c1cccc(NC(=O)C(OC(=O)/C=C/c2ccc3c(c2)OCO3)c2ccccc2)c1 (configuration not stated),-18,-8,-32,-4,0,-7,/,/
Cc1ccc(-n2nc3ccc(NC(=O)C(C)C)cc3n2)cc1,-204,-262,-167,-1,4,-61,-141,-395
Cc1c(C(=O)NC2=NCCS2)oc2ccccc12,-100,-123,-169,-2,1,-68,-97,/
c1ccc(-c2ccc(-c3nc(-c4ccccn4)no3)cc2)cc1,31,39*,77*,-13,2,81*,81*,36*
O=C(CCS(=O)(=O)c1ccccc1)Nc1ccc(-c2nc3ccccc3s2)cc1,-133,-382,-161,-8,-13,-90,-96,-275
COC(=O)C1=C(C)N(Cc2ccccc2C(F)(F)F)C(=NCc2ccc(OC)cc2)NC1c1cccc(Cl)c1 (configuration not stated),/,/,/,-7,/,/,/,/
CCN(CC)c1ccc(/C=C/c2cccc[n+]2C)c(OC)c1,0,75*,94*,18*,-9,89*,78*,88*
CC(N)=Nc1ccc([N+](=O)[O-])cc1,-16,12,-16,-1,-3,-4,/,/
CNc1ncc(C(=O)c2ccc(-c3ccccc3)cc2)s1,-124,-350,-120,-6,7,-54,/,-178
CC(=O)c1ccc(OCCCC(=O)Nc2cccc(-c3nn[nH]n3)c2)cc1,20,8,0,-6,-1,-10,/,/
C=CCn1c(=O)n(CC=C)c(=O)n(CC=C)c1=O,/,/,/,-1,/,/,/,/
